# STAT3 act-1 – STAT3 signaling activation; activation (% of control), % at 5.6 µM; U3A cells, IL-6 STAT3-luciferase reporter, luminescence; 100% = signal with IL-6 EC80 alone; 190,000 tested, 0.91% active; AID 871;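 active = activation above the screen-wide mean of compound activation plus 3 SD, cut at about 130% in these data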;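 note: 0% = background luminescence of wells with medium and substrate only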
#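 Test system: STAT3-luciferase reporter U3A cells; Detection: reporter luminescence signal; Times: 1 h compound pre-exposure, 6 h IL-6 stimulation, 37 °C; Benchmarks: IL-6-only high control; Also added: IL-6 stimulus at 33 ng/mL final.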
# KLK5 inh – inhibitors of human kallikrein 5; inhibition, % at 5 µM; recombinant hK5, fluorogenic AMC substrate cleavage; 210,000 tested, 0.59% active;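 active = inhibition of 40% or more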;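 note: 0% = enzyme controls without compound and 100% = no-enzyme blanks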
# Target sequence (Q9Y337 67-293 limits assumed): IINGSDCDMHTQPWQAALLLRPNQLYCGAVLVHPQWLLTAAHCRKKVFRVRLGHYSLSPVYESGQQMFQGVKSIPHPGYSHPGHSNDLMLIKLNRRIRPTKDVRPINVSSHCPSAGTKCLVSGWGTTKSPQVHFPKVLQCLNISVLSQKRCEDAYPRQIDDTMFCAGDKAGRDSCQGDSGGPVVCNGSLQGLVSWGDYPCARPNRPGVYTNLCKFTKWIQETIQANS
# thrombin 1536 – inhibitors of human thrombin; inhibition, % at 5 µM; alpha-thrombin, Boc-VPR-AMC fluorogenic substrate cleavage; 220,000 tested, 0.26% active; AID 1046; P00734;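 active = inhibition at or above 40%; inactive = inhibition below 40%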;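 note: 0% = enzyme with no compound and 100% = wells without enzyme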
#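 Material: human alpha-thrombin protein. Incubation: reaction at ambient temperature. Technique: fluorescence of released AMC, ex 355 nm, em 460 nm. Control set: no-compound enzyme wells and no-enzyme blanks. Also added: Boc-VPR-AMC substrate, 15 µM final. Buffer or medium: pH 7.5 Tris (50 mM) with NaCl 150 mM, Tween 20 0.05%.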
# FXIa inh – factor XIa (human) inhibition | P03951 | purified FXIa, Boc-Glu-Ala-Arg-AMC fluorogenic substrate | inhibition, % at 5 µM | 220,000 tested, 0.14% active | AID 798;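 active = inhibition of at least 40%; inactive = inhibition below 40%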;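 note: fluorescence of freed AMC excited at 355 nm; 0% = enzyme without compound and 100% = no enzyme blank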
# FXIIa inh – factor XIIa (human) inhibition. P00748. purified FXIIa, Boc-QGR-AMC fluorogenic substrate, 2 h. inhibition, % at 5 µM. 220,000 tested, 0.3% active. AID 800; in the data active = inhibition above about 40%;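 note: 0% = enzyme with no compound and 100% = blank without enzyme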
# AHR act – human AHR activation; P35869; AHR-responsive luciferase reporter cells, luminescence; activation, % at 5 µM; 320,000 tested, 2.5% active; in the data active = activation above about 47%;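 note: 0% = vehicle wells and 100% = reference agonist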
# STAT3 act-2 – STAT3 activation, confirmation assay; shares compounds with STAT3 act-1; AID 1267; potentiation (% of control), % at 5.7 µM; 1,200 tested, 64% active; U3A STAT3-luciferase reporter, IL-6 potentiation, luminescence; U3A cells lack STAT1; 100 means same as IL-6 alone;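 active = percent activation of the STAT3 luciferase reporter above a set limit taken from the earlier primary screen, cut at about 130% in these data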;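 note: 0% = background signal of medium plus substrate and 100% = median of IL-6 with DMSO wells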
# NFkB act 2 – NF-kappaB activation in STAT3 activator counter-screen | shares compounds with STAT3 act-1 | human cells, NF-kappaB reporter activation | activation (% of control), % at 5.7 µM | 1,200 tested, 11% active | AID 1309; in the data active = activation above about 120%;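 note: reporter induced by TNF-alpha stimulation; 100% = median of stimulated DMSO wells and 0% = no signal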
# STAT1 act STAT3c – STAT1 activation in STAT3 activator counter-screen; 1,200 tested, 13% active; activation (% of control), % at 5.7 µM; shares compounds with STAT3 act-1; NIH 3T3 STAT1-luciferase reporter, IFN-gamma, luminescence;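 active = activation above the solvent-only control well mean plus 3 SD, set per screening run, cut at about 120% in these data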;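 note: 100% = IFN-gamma with DMSO median signal so 100% means no change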
# * hit, by the source's call; · = not tested or not shown. The list is not random: actives were taken first. Their share in the collection is about 3.5%.
SMILES,STAT3 act-1,KLK5 inh,thrombin 1536,FXIa inh,FXIIa inh,AHR act,STAT3 act-2,NFkB act 2,STAT1 act STAT3c
O=C1CCCCCN1Cc1nnc(SCc2nc3ccccc3s2)n1-c1ccccn1,140*,-1,3,-7,14,24,151*,129*,145*
COc1ccc(OC)c(-c2nnc3n2N=C(c2ccc(OC)c(OC)c2)CS3)c1,·,·,·,·,·,41,·,·,·
CNC(=S)N(Cc1cc2cc(OC)c(OC)cc2[nH]c1=O)C1CCCC1,107,-2,-7,5,6,2,·,·,·
O=C(NCCCN1CCOCC1)c1cc(-c2cccs2)on1,120,-5,0,3,7,19,·,·,·
N#C/C(=C\c1ccc(-c2ccc(C(=O)O)cc2)o1)c1nc2ccccc2[nH]1,189*,7,-2,4,11,·,205*,134*,141*
COc1ccc(NC(=O)CSc2nnnn2-c2ccc(OC)cc2)cc1,97,-18,-10,0,17,5,·,·,·
CNC(=O)CSc1nc2c([nH]c3ccccc32)c(=O)n1CCOC,141*,1,-4,-4,4,31,150*,98,91
CCC(C)(C(=O)NC1CCCC1)N(C(=O)c1cnccn1)c1ccccc1 (stereo unspecified),137*,-24,-10,-5,5,3,117,100,103
O=C1C=C(NCc2ccccc2)c2ccccc2C1=O,146*,7,-3,2,11,·,132,98,92
CCC(C)n1c(=O)c2sccc2n2c(CCCC(=O)N3CCC(C(N)=O)CC3)nnc12 (stereo unspecified),·,·,·,·,·,4,·,·,·
CCn1c(SCC(=O)c2ccc(Cl)cc2)nnc1C(C)C,102,-16,4,-16,-3,10,·,·,·
CCOc1ccc(N2C(=O)C3C(c4ccccc4F)NN(C(=O)c4ccc(C)cc4)C3C2=O)cc1 (stereo unspecified),104,-12,0,3,7,1,·,·,·
Cn1c(SCC(=O)Nc2ccc(F)cc2)nc2c([nH]c3ccccc32)c1=O,110,-6,0,-3,6,14,·,·,·
CCC(NS(=O)(=O)c1ccc(C)cc1)C(=O)N1CCOCCOCCOCCOCC1 (stereo unspecified),·,·,·,·,·,-2,·,·,·
O=c1oc2ccccc2cc1-c1nc(-c2cccs2)cs1,159*,26,33,2,13,62*,117,116,116
O=C(NCCc1ccccn1)c1c(-c2ccccc2)sc2ccccc12,·,·,·,·,·,12,·,·,·
CC(Nc1ccc(Cl)cc1)C(=O)NN (stereo unspecified),·,3,-1,-1,10,0,·,·,·
O=C(NCc1ccco1)c1cccn2c(=O)c3cc4ccccc4cc3nc12,196*,-15,0,3,1,·,162*,113,105
CC(=O)c1ccc(N2C(=O)[C@@H]3C(CCC(N)=O)NC4(C(=O)Nc5c4ccc(Cl)c5C)[C@@H]3C2=O)cc1 (stereo partly specified),137*,1,-2,0,-5,23,128,102,91
CN(Cc1nc(Cc2cccc(F)c2)no1)CC1CCOCC1,95,-9,-8,7,2,2,·,·,·
O=C(CCc1nnc(Cc2ccc3c(c2)OCO3)o1)NCc1nc2ccccc2s1,149*,-2,-14,6,7,·,142*,105,93
CC(C)[C@H](NS(=O)(=O)c1ccccc1)C(=O)OCC(=O)N1N=C(c2ccc(Cl)cc2)CC1c1ccco1 (stereo partly specified),104,-7,-12,-4,1,-3,·,·,·
Cc1ccc(-c2nc3ccccc3n3nnnc23)cc1,174*,-12,3,2,16,·,185*,131*,148*
NS(=O)(=O)c1cc(C(=O)N2CCc3ccccc32)c(Cl)cc1Cl,99,3,6,2,10,2,·,·,·
CCN(CC)CCCNC(=O)c1cc2c(-c3ccc(Cl)cc3)nn(C)c2s1,161*,-1,5,9,13,54*,156*,109,97
SMILES,STAT3 act-1,KLK5 inh,thrombin 1536,FXIa inh,FXIIa inh,AHR act,STAT3 act-2,NFkB act 2,STAT1 act STAT3c
COc1ccc(C(=O)NCCN2CCOCC2)cc1S(=O)(=O)Nc1ccc(C)cc1,·,·,·,·,·,4,·,·,·
COCc1cc(C)nc2sc(C(=O)NN)c(-n3cccc3)c12,137*,-1,2,3,3,-2,139*,118,101
Cc1ccc(-n2[nH]c(C)c(C=Nc3cc(C)ccn3)c2=O)cc1,138*,21,1,-1,11,39,102,101,103
CC(C)Sc1nc2c([nH]c3ccccc32)c(=O)n1C,158*,-4,-6,-2,12,29,159*,92,87
Nc1ccccc1Sc1nc2ccccc2[nH]1,136*,2,0,0,10,44,159*,117,102
O=C(CN1C(=O)NC2(CCCCCC2)C1=O)NCc1ccccc1,·,·,·,·,·,-1,·,·,·
CS(=O)(=O)c1ccc(Sc2nc3ccccc3s2)c([N+](=O)[O-])c1,147*,-7,-16,0,8,2,118,104,110
Brc1ccc(-c2cn3c(n2)CCc2ccc4cccnc4c2-3)cc1,157*,-49,2,-4,2,47*,149*,101,89
Oc1c(Br)cc(Br)cc1/C=N/c1nc2c(s1)CCCC2,114,18,2,1,12,7,·,·,·
CCc1nc2oc3ccccc3c(=O)c2c(=O)n1CCOC,105,-10,6,8,16,19,·,·,·
COc1ccc(OC)c(NC(=O)CSCC(=O)O)c1,99,0,0,2,8,3,·,·,·
COc1ccc(S(=O)(=O)N2CCN(Cc3ccccc3)CC2)cc1,138*,-2,2,17,27,2,105,104,101
CCOC(=O)c1cnn(-c2cc(C)c3ccccc3n2)c1N,170*,5,-7,-3,1,53*,173*,117,107
CSc1nc2ccc(NC(=O)C3=NN(c4ccccc4)C(=O)CC3)cc2s1,138*,-4,5,-8,9,12,161*,106,102
CCOC(=O)c1[nH]c2ccccc2c1NC(=S)Nc1cccc(C)c1C,164*,-13,10,6,11,56*,156*,111,91
Cc1ccc(O)c(N=CC2=C(O)c3ccccc3C2=O)c1,149*,3,1,5,10,78*,138*,128*,105
